Published values of several laboratories.
Compare with care: the assays were run in different laboratories.
MET: Hepatocyte growth factor receptor (MET, Homo sapiens, UniProt P08581)
MET M1250T: Hepatocyte growth factor receptor (MET, Homo sapiens, UniProt P08581, M1250T)
MET Y1235D: Hepatocyte growth factor receptor (MET, Homo sapiens, UniProt P08581, Y1235D)

SMILES | target | assay | conditions | endpoint | value
O=c1[nH]c2ccccc2n1C1CCN(Cc2ccc(-c3[nH]c4cc5ncnc5cc4nc3-c3ccccc3)cc2)CC1 | MET | cell-free assay | 0.5 µM | remaining signal | 102%
Cn1cc(-c2cccc(N3CCc4c(sc5c4CC(C)(C)C5)C3=O)c2CO)cc(Nc2ccncn2)c1=O | MET M1250T | enzyme activity, inhibitor | 1 µM | inhibition | 5%
Nc1ncc(-c2nc(N3CCOCC3)nc(N3CCOCC3)n2)c(C(F)F)n1 | MET Y1235D | cell-free assay, competition with immobilised ligand | 10 µM | remaining binding | 92%
Cn1cncc1[C@](O)(COc1ccc(C#N)cc1-c1ccc(OC(F)(F)F)cc1)c1ccc(C#N)cc1 | MET M1250T | cell-free assay, competition with immobilised ligand | 1 µM | remaining binding | 100%
CC(C)(C)c1cc(C=C(C#N)C#N)cc(Br)c1O | MET | enzyme activity, inhibitor | 0.5 µM | remaining activity | 111%
N#CC1(c2ccccn2)CCN(Cc2cc(C(=O)O)c(=O)n3ccccc23)CC1 | MET Y1235D | cell-free assay, competition with immobilised ligand | 1 µM | remaining binding | 99%
Cc1nn(C)cc1-c1nc2c(N3CCN(Cc4ccc(Cl)cc4)CC3)c(Cl)cnc2[nH]1 | MET | binding, competition with immobilised ligand | 1 µM | remaining binding | 83%
COc1ncccc1-c1cnn2ccc(N3CCN(C(=O)OC(C)C)CC3)nc12 | MET | binding, competition with immobilised ligand | 1 µM | remaining binding | 88%
Cn1cc(-c2cc(F)cc(N3CCn4c(cc5c4CCCC5)C3=O)c2CO)cc(Nc2ccc(N3CCN(C4COC4)CC3)cn2)c1=O | MET | enzyme activity, inhibitor | 0.1 µM | inhibition | 15%
C#Cc1n[nH]c2c(-c3cn(C(C)c4ccccn4)c(=O)[nH]c3=O)cc(F)cc12 (stereo not shown) | Hepatocyte growth factor receptor (MET, Homo sapiens, UniProt P08581, D1228H) | enzyme activity, inhibitor | 1 µM | inhibition | 100%
